Measured values gathered from unrelated publications.
Each line is one published result; the experiments were not run side by side.
Target: TRAF2 and NCK-interacting protein kinase (TNIK, Homo sapiens, UniProt Q9UKE5)

CCN1CCC2(CC1)NC(=O)c1c(c3ccc(Cl)c(Cl)c3n1C)C2C#N (racemic)
ΔTm (thermal stability, DSF; 10 µM): 0 °C

CCCCN(CCCC)C(=O)CN1C[C@@H](c2cc(OC)c3c(c2)OCO3)[C@H](C(=O)O)[C@H]1CC(C)(C)CCC
remaining binding (cell-free assay, competition with immobilised ligand; 1 µM): 86%

CCCCNc1ncc2c(-c3ccc(F)cc3)nn(C[C@H]3CC[C@H](N)CC3)c2n1
inhibition (target engagement in cells, inhibitor, chemoproteomics; 20 mM): 62.6%

O=C(Nc1cnn(-c2csc(C(=O)NC3COC3)c2)c1)Nc1c(F)cccc1Cl
remaining activity (enzyme activity, inhibitor; 5 µM): 84.3%

Cc1ccc(C(=O)Nc2ccc(CN3CCN(C)CC3)c(C(F)(F)F)c2)cc1C#Cc1cnc2cccnn12
remaining activity (enzyme activity, inhibitor; 23.5 nM): 34%

N#CC1c2c([nH]c3c(Cl)c(Cl)ccc23)C(=O)NC12CCCCC2 (racemic)
ΔTm (thermal stability, DSF; 10 µM): 0 °C

CN(C)c1ncnc(-c2ccc3nc(Nc4cc(CN5CCN(C(=O)CC(F)(F)F)CC5)ccn4)[nH]c3c2)c1Cl
remaining binding (cell-free assay, competition with immobilised ligand; 1 µM): 53%

C=CC(=O)Nc1cc(Nc2nccc(Nc3cc(Cl)c(F)cc3C(C)(C)O)n2)c(OC)cc1N1CC[C@@H](N(C)C)C1
inhibition (enzyme activity, inhibitor; 1 µM): 47%

COc1cccc2c(NCc3ccccc3)nc(-n3c(N)nc4ccccc43)nc12
inhibition (target engagement in cells, inhibitor, chemoproteomics; 20 mM): 3.5%

O=C(N[C@H]1CCCCC/C=C\C2C[C@@]2(C(=O)O)NC(=O)[C@@H]2C[C@@H](Oc3ccncc3)CN2C1=O)OC1CCCC1 (some centres unmarked)
remaining binding (binding, competition with immobilised ligand; 1 µM): 78%

Cn1c2c(c3ccc(Cl)c(Cl)c31)C(C#N)C1(CCNCC1)NC2=O (racemic)
ΔTm (thermal stability, DSF; 10 µM): -0.1 °C

CO[C@@H](C)c1c(Nc2ccc([C@@H](N(C)C(=O)C3CCS(=O)(=O)CC3)C(F)(F)F)cc2)cnc2cc(Cl)nn12
remaining binding (cell-free assay, competition with immobilised ligand; 1 µM): 100%

Cn1cnc(Br)c1C1=CN(c2ncnc3[nH]cnc23)CCS1
inhibition (enzyme activity, inhibitor, radiometric; 50 nM): 21.5%

CC(C)(O)[C@H]1CC[C@H](Nc2ccc3ncc(-c4cccc(C(F)(F)F)c4)n3n2)CC1
remaining activity (enzyme activity, inhibitor; 1 µM): 96.9%

CN1CCC2(CC1)NC(=O)c1c(c3ccc(Cl)c(Cl)c3n1C)C2C#N (racemic)
ΔTm (thermal stability, DSF; 10 µM): 0 °C

CS(=O)(=O)Nc1cccc(-c2csc(NC(=O)CSc3nc4nccnc4c(=O)n3CCc3ccccc3)n2)c1
inhibition (enzyme activity, inhibitor; 10 µM): -2%

CN1CCN(c2cnc3c(C4CCN(C(=O)c5ccc(OC(F)(F)F)cc5N)CC4)ncnc3c2)CC1
remaining binding (cell-free assay, competition with immobilised ligand; 1 µM): 100%

CCC1(CC)NC(=O)c2c(c3ccc(Cl)c(Cl)c3n2C)C1C#N (centres unmarked)
ΔTm (thermal stability, DSF; 10 µM): 0.3 °C

COc1ccc2cc(OCC3(C(=O)O)CN(C(=O)c4ccc(F)cc4)C3)ccc2c1
remaining binding (cell-free assay, competition with immobilised ligand; 1 µM): 61%

Cn1c2c(c3ccc(Cl)c(Cl)c31)C(C#N)C1(CCCCC1)NC2=O (racemic)
ΔTm (thermal stability, DSF; 10 µM): 0 °C
